Screening data as filed in PubChem.
These entries were drawn from the full list.
HKDC1 act – activators of human hexokinase HKDC1; 0.056% of 340,000 active; activity change, negative = activation, % at 20 µM; Q2TB90; recombinant HKDC1, G6PDH/diaphorase resazurin fluorescence; active compounds read low;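 active = activation of 40% or more at 20 µM, a change of -40% or lower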
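Material: in-house human HKDC1 enzyme, G6PDH and diaphorase coupling enzymes | Quantity: HKDC1 at 5 µg/mL final | Medium: Tris buffer at pH 8.0 containing MgCl2 | Compound dosing: 20 µM single dose | Schedule: 90 min reaction at room temperature, dark | Measured by: Resorufin fluorescence, 525/613 nm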
Large screens that a line does not name were inactive.

CCOc1ccc2c(c1)C(NC(C)=O)C(=O)N2CCN1CCOCC1 (stereo unspecified)	none
CCOC(=O)C1CCN(C(=O)Nc2ccc3nc(-c4ccco4)c(-c4ccco4)nc3c2)CC1	none
O=c1c2c3nc4ccccc4nc3n(-c3ccc4c(c3)OCCO4)c2ncn1C1CCCC1	none
COc1cc(N=c2ssnc2Cl)cc(OC)c1OC	HKDC1 act -99.8
COc1ccccc1NC(=S)NN=C(C)c1ccccn1	HKDC1 act -40.8
O=C(CSc1nnc(CCCN2C(=O)c3cccc4cccc(c34)C2=O)n1-c1ccccc1)N1CCCCC1	none
COCCN(C(=O)COC(=O)c1cc2c(s1)CCC2)c1c(N)n(Cc2ccccc2)c(=O)[nH]c1=O	none
Cc1ccc(C)c(S(=O)(=O)Nc2cc(SCC(=O)O)c(O)c3ccccc23)c1	none
COc1cc(OC)c(OC)cc1CCC(C)NCCC(c1ccccc1)c1ccccc1 (stereo unspecified)	none
CCOC(=O)c1ccc(NC(=O)CSc2ccc(-c3ccccn3)nn2)cc1	none
Cc1ccc2cc(CCNC(=O)c3ccc(S(=O)(=O)N4CCCCC4)cc3)c(=O)[nH]c2c1	none
O=C1C=C(NCc2ccccc2)c2ccccc2C1=O	none
CCOC(=O)C1=C(O)c2ccccc2C(=O)/C1=C\c1ccc(C)cc1	none
O=C(O)CCNc1cc(N2CCN(C(=O)c3ccco3)CC2)c2noc3c2c1C(=O)c1ccccc1-3	none
O=C(O)CSc1cc(NS(=O)(=O)c2cccc([N+](=O)[O-])c2)c2ccccc2c1O	none
O=C(Sc1nnc(-c2ccccc2)o1)N1c2ccccc2Sc2ccccc21	none
O=C1C(Nc2ccccc2)=C/C(=N/S(=O)(=O)c2cccs2)c2ccccc21	none
O=C1/C(=C\c2ccc(-c3ccccc3[N+](=O)[O-])o2)C(c2ccccc2)=NN1c1ccccc1	none
Oc1ccc(O)c(Cc2nc3ccccc3s2)c1	none
CN(C)c1ccc(C=c2c3ccccc3n3c2cc(-c2ccccc2)[n+]3C)cc1	none
COc1ccc(-c2nc3c(c(=O)n(C)c(=O)n3C)n2CC2CC(c3ccccc3)=NO2)cc1OC (stereo unspecified)	HKDC1 act -48.3
CC1=C(SCc2ccccc2)C(=O)c2ccccc2C1=O	none
Fc1ccccc1N=C1NN=C(c2ccccc2)CS1	HKDC1 act -82
O=C(O)CCCN1C(=O)/C(=C\C(Cl)=C\c2ccccc2)SC1=S	none
COC(=O)c1ccccc1NC1=C/C(=N\S(=O)(=O)c2ccc(C(=O)O)cc2)c2ccccc2C1=O	none
COc1ccc2c(c1)CCc1c(C(=O)N3CCCc4ccccc43)noc1-2	none
COc1cc2c(cc1OC)C(c1cc(Br)ccc1F)N(C(=O)CCl)CC2 (stereo unspecified)	none
O=C1C(Cl)=C(NCc2cccnc2)C(=O)c2ccccc21	HKDC1 act -45.3
O=C(NC(=S)NNC(=O)c1cnccn1)c1ccc(F)cc1	HKDC1 act -48
O=c1cc(O)c2sc(Nc3ccc(Cl)c(F)c3)nc2[nH]1	none
O=c1c2ccccc2nc2n1CCC2	none
Cc1cc(C)nc(Nc2n[nH]c(-c3ccc(C(C)(C)C)cc3)n2)n1	HKDC1 act -51.1
N#CC(C#N)=Cc1cc2ccccc2nc1N1CCCCC1	none
Nc1nc(Cl)c(N)c(NCC2(CO)CC(CCc3ccccc3)C2)n1 (stereo unspecified)	none
CCc1ccc(S(=O)(=O)Nc2ccc(O)c3ccccc23)cc1	none
Cn1c2ccccc2c(=O)c2c(=O)n(-c3ccc(F)cc3)c(-c3cccs3)nc21	none
O=C(OCn1ncc(Cl)c(Cl)c1=O)c1ccc(C(F)(F)F)cc1	none
O=C(O)CN1C(=O)/C(=C2\C(=O)N(Cc3ccccc3Cl)c3ccccc32)SC1=S	none
CSc1nc(N)nc2c1ncn2CC(=O)N[C@H](C)c1cccc2ccccc12	HKDC1 act -55.5
CC1(C)CC[C@]2(C(=O)n3ccnc3)CC[C@]3(C)[C@H](C(=O)C=C4[C@@]5(C)C=C(C#N)C(=O)C(C)(C)[C@@H]5CC[C@]43C)[C@@H]2C1	none
S=C(NCCc1ccc(Cl)cc1)NCc1ccccc1	HKDC1 act -63
Cc1ccc(N=C2C(=S)N(c3ccc(C)cc3)C(=N)N2/N=C/c2ccc(Cl)cc2)cc1	HKDC1 act -119
Cc1ccccc1NC1=C/C(=N\S(=O)(=O)c2ccc(C(=O)O)cc2)c2ccccc2C1=O	none
CC(=O)Nc1ccc(C2=NNC(=Nc3ccc(S(=O)(=O)N4CCOCC4)cc3)SC2)cc1	HKDC1 act -339
O=C1C(O)=CC(=C(c2ccccc2)c2ccccc2)c2ccccc21	none
CCN(CC)c1ccc(/C=N/NC(=O)c2cccc(S(=O)(=O)Nc3ccccc3OC)c2)c(O)c1	HKDC1 act -43
CC1=NOC(=O)/C1=C\c1ccc(-c2cccc(Cl)c2)o1	none
Cc1[nH]c2ccccc2c1C(C#N)(C#N)C1C(=O)c2ccccc2C1=O	none
CCCCC[C@H](O)/C=C/[C@@H]1[C@@H](C/C=C\CCCC(=O)OC)[C@@H](O)C[C@H]1O	none
CC1CCc2c(c3ccccc3n2C(=O)CCl)C1 (stereo unspecified)	none
O=S(=O)(CCSc1nc2ccccc2s1)c1nc2ccccc2s1	none
CCCCNCCOCCOc1ccccc1-c1ccccc1	HKDC1 act -59
Fc1ccc(F)c(C2=NNC(=Nc3ccccc3F)SC2)c1	HKDC1 act -143
O=C(/C=C/c1ccc(Br)o1)OCc1nc2ccsc2c(=O)[nH]1	none
O=C1C(N2CCOCC2)=C(n2nnc3ccccc32)C(=O)c2ccccc21	none
